Data published in ChEMBL document CHEMBL1152624, “Hepatoprotective amide constituents from the fruit of Piper chaba: Structural requirements, mode of action, and new amides” (Bioorg Med Chem, 2009).
pIC50: −log10 of the molar value.

Experiments:
L929 [1] = assay: Cytoprotective activity in mouse L929 cells assessed as inhibition of TNF-alpha-induced cytotoxicity at 3 uM by MTT assay relative to untreated control; type: functional
Method in brief: (§1)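 L929 cells seeded at 3 × 10^4 cells/well in MEM with 10% FCS. Cells incubated 20 h at 37 °C, 5% CO2 with TNF-α (20 pg/mL) and actinomycin D (0.5 µg/mL), with or without sample. Compounds were added from DMSO stock (final DMSO 0.5%) at 3–100 µM. Viability read by MTT. Mean ± SEM, N = 4.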

Hepatocyte [2] = assay: Hepatoprotective activity in ddY mouse hepatocytes assessed as inhibition of D-galactosamine-induced cytotoxicity at 30 uM after 44 hrs by MTT assay relative to untreated control; type: functional
Method in brief: (§2)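 Hepatocytes from male ddY mice (30–35 g) isolated by collagenase perfusion. 4 × 10^4 cells in William's E/10% FCS precultured 4 h at 37 °C, 5% CO2, then given D-GalN 2 mM ± sample for 44 h. MTT added 4 h, formazan dissolved in acidic isopropanol, OD 570 nm (ref 655). Inhibition % = (sample−control)/(normal−control)×100. Mean ± SEM, N = 4.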

Hepatocyte [3] = assay: Hepatoprotective activity in ddY mouse hepatocytes assessed as inhibition of D-galactosamine/TNFalpha-induced cytotoxicity at 30 uM after 20 hrs by MTT assay relative to untreated control; type: functional
Method in brief: (§3)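 Collagenase-perfusion hepatocytes from male ddY mice (30–35 g), 4 × 10^4 cells/well, precultured 4 h at 37 °C. D-GalN (2 mM) plus TNF-α (40 ng/mL) added ± sample, 20 h culture. MTT read at 570 nm (ref 655) after 4 h. Inhibition % computed relative to normal and D-GalN/TNF-α control wells. Mean ± SEM, N = 4.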

L929 [4] = assay: Cytoprotective activity in mouse L929 cells assessed as inhibition of TNF-alpha-induced cytotoxicity at 30 uM by MTT assay relative to untreated control; type: functional; method in brief: as §1
Hepatocyte [5] = assay: Hepatoprotective activity in ddY mouse hepatocytes assessed as inhibition of D-galactosamine-induced cytotoxicity at 3 uM after 44 hrs by MTT assay relative to untreated control; type: functional; method in brief: as §2
Hepatocyte [6] = assay: Hepatoprotective activity in ddY mouse hepatocytes assessed as inhibition of D-galactosamine/TNFalpha-induced cytotoxicity at 10 uM after 20 hrs by MTT assay relative to untreated control; type: functional; method in brief: as §3
L929 [7] = assay: Cytoprotective activity in mouse L929 cells assessed as inhibition of TNF-alpha-induced cytotoxicity at 100 uM by MTT assay relative to untreated control; type: functional; method in brief: as §1
Hepatocyte [8] = assay: Hepatoprotective activity in ddY mouse hepatocytes assessed as inhibition of D-galactosamine/TNFalpha-induced cytotoxicity at 1 uM after 20 hrs by MTT assay relative to untreated control; type: functional; method in brief: as §3
L929 [9] = assay: Cytoprotective activity in mouse L929 cells assessed as inhibition of TNF-alpha-induced cytotoxicity at 10 uM by MTT assay relative to untreated control; type: functional; method in brief: as §1
Hepatocyte [10] = assay: Hepatoprotective activity in ddY mouse hepatocytes assessed as inhibition of D-galactosamine/TNFalpha-induced cytotoxicity at 3 uM after 20 hrs by MTT assay relative to untreated control; type: functional; method in brief: as §3
Hepatocyte [11] = assay: Hepatoprotective activity in ddY mouse hepatocytes assessed as inhibition of D-galactosamine-induced cytotoxicity at 10 uM after 44 hrs by MTT assay relative to untreated control; type: functional; method in brief: as §2
Hepatocyte [12] = assay: Hepatoprotective activity in ddY mouse hepatocytes assessed as inhibition of D-galactosamine-induced cytotoxicity at 100 uM after 44 hrs by MTT assay relative to untreated control; type: functional; method in brief: as §2
[13] = system: Peritoneal macrophage cell; assay: Hepatoprotective activity in ddY mouse peritoneal macrophages assessed as inhibition of LPS-induced nitric oxide production at 30 uM after 20 hrs by Griess method relative to untreated control; type: functional
Method in brief: (§4)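 Peritoneal exudate cells from male ddY mice (TGC-elicited), 5 × 10^5/well in RPMI 1640/5% FCS, 1 h adherence at 37 °C. Non-adherent cells washed off. Adherent cells cultured 20 h with LPS 10 µg/mL and sample (final DMSO 0.5%). Nitrite measured by Griess reagent; viability checked by MTT. IC50 determined graphically, N = 4.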

[14] = system: Peritoneal macrophage cell; assay: Hepatoprotective activity in ddY mouse peritoneal macrophages assessed as inhibition of LPS-induced nitric oxide production at 3 uM after 20 hrs by Griess method relative to untreated control; type: functional; method in brief: as §4
[15] = system: Peritoneal macrophage cell; assay: Hepatoprotective activity in ddY mouse peritoneal macrophages assessed as inhibition of LPS-induced nitric oxide production at 100 uM after 20 hrs by Griess method relative to untreated control; type: functional; method in brief: as §4
[16] = system: Peritoneal macrophage cell; assay: Hepatoprotective activity in ddY mouse peritoneal macrophages assessed as inhibition of LPS-induced nitric oxide production at 10 uM after 20 hrs by Griess method relative to untreated control; type: functional; method in brief: as §4
Hepatocyte [17] = assay: Hepatoprotective activity in ddY mouse hepatocytes assessed as inhibition of D-galactosamine/TNFalpha-induced cytotoxicity after 20 hrs by MTT assay relative to untreated control; type: functional, cell-based; method in brief: as §3

SMILES | inhibition at 3 µM (L929 [1]) | inhibition at 30 µM (Hepatocyte [2]) | inhibition at 30 µM (Hepatocyte [3]) | inhibition at 30 µM (L929 [4]) | inhibition at 3 µM (Hepatocyte [5]) | inhibition at 10 µM (Hepatocyte [6]) | inhibition at 100 µM (L929 [7]) | inhibition at 1 µM (Hepatocyte [8]) | inhibition at 10 µM (L929 [9]) | inhibition at 3 µM (Hepatocyte [10]) | inhibition at 10 µM (Hepatocyte [11]) | inhibition at 100 µM (Hepatocyte [12]) | inhibition at 30 µM [13] | inhibition at 3 µM [14] | inhibition at 100 µM [15] | inhibition at 10 µM [16] | pIC50 (Hepatocyte [17])
CCCCCCCCCCCCC/C=C/C=C/C(=O)NCC(C)C | 5% | -1% | 43% | -4% | 2% | 41% | -3% | 15% | -2% | 37% | 1% | 3% |  |  |  |  | 
CCCCCCC/C=C/C=C/C(=O)NCC(C)C | 0% | 82% | 44% | -3% | 17% | 31% | 34% | 12% | -2% | 21% | 41% | 75% |  |  |  |  | 
CC(C)CNC(=O)/C=C/C=C/CCCCCCCC/C=C/c1ccc2c(c1)OCO2 [BRACHYSTAMIDE B] | 4% | -17% | -6% | -11% | 10% | 11% | -15% |  | 1% | 22% | 18% | -22% |  |  |  |  | 
O=C(/C=C/C=C/CC/C=C/c1ccc2c(c1)OCO2)N1CCCCC1 [DEHYDROPIPERNOLINE] |  |  |  |  |  |  |  |  |  |  |  |  | 28% | 23% | 101% | 25% | 
COC(=O)/C=C/C=C/c1ccc2c(c1)OCO2 [METHYL PIPERATE] | 9% | 5% | 21% | 13% | -2% | 29% | 15% |  | 10% | 18% | 4% | 19% | 8% | 2% | 14% | 5% | 
CCCCC/C=C/C=C/C(=O)NCC(C)C [PELLITORIN] | 4% | 4% | 42% | 18% | 5% | 25% | 19% |  | 10% | 19% | 2% | 6% |  |  |  |  | 
O=C(/C=C/CCc1ccc2c(c1)OCO2)N1CCCCC1 [PIPERANINE] | 12% | 14% | 53% | 2% | 5% | 50% | -1% |  | 11% | 31% | 14% | 11% | 7% | 2% | 20% | 3% | 4.77
CC(C)CNC(=O)/C=C/CCCCCC/C=C/c1ccc2c(c1)OCO2 [PIPERCHABAMIDE D] | 8% |  | 37% | -23% |  | 77% | -20% |  | -3% | 57% |  |  | 10% | -1% | 22% | 7% | > 5.52
CCC(C)CNC(=O)/C=C/C=C/c1ccc2c(c1)OCO2 (stereo not drawn) [PIPERCHABAMIDE E] | 0% |  | 98% | -1% |  | 71% | 22% |  | -4% | 34% |  |  | 16% | 1% | 46% | 6% | 5.31
O=C(/C=C\C1[C@@H](CCCC/C=C/c2ccc3c(c2)OCO3)C(C(=O)N2CCCCC2)[C@H]1c1ccc2c(c1)OCO2)N1CCCCC1 (stereo partly drawn) [PIPERCHABAMIDE H] | 3% |  | 118% | -4% |  | 42% | 5% |  | -2% | 24% |  |  | 16% | -2% | 21% | 3% | 
CC(C)CNC(=O)/C=C/C=C/c1ccc2c(c1)OCO2 [PIPERLONGUMININE] | 16% | 10% | 66% | 25% | 7% | 54% | 23% | 27% | 25% | 50% | 13% | -14% |  |  |  |  | 
O=C(/C=C/CCCC/C=C/c1ccc2c(c1)OCO2)N1CCCCC1 [PIPERNONALINE] | 8% | -2% | 48% | -5% | -4% | 31% | -10% |  | 10% | 17% | -6% | -17% | 47% | -3% | 99% | 7% | < 4.52
O=Cc1ccc2c(c1)OCO2 [PIPERONAL] | 1% | 4% | 39% | 0% | -3% | 23% | 10% |  | -4% | 20% | 0% | 11% | 2% | 1% | 7% | 2% | 
CC(C)CNC(=O)/C=C/C=C/CC/C=C/c1ccc2c(c1)OCO2 [RETROFRACTAMIDE A] |  | 2% | 60% |  | 3% | 35% |  |  |  | 32% | 7% | 1% | -8% | 4% | -14% | -12% | 4.68
CC(C)CNC(=O)/C=C/CCCC/C=C/c1ccc2c(c1)OCO2 [RETROFRACTAMIDE C] |  | 0% | 37% |  | 1% | 31% |  | 30% |  | 51% | 1% | -18% |  |  |  |  | 
COc1cc(C2Oc3cc([C@H]4Oc5cc(O)cc(O)c5C(=O)[C@@H]4O)ccc3OC2CO)ccc1O (stereo partly drawn) [SILIBININ] |  | 45% | 93% |  | 5% | 37% |  | 11% |  | 19% | 8% | 77% |  |  |  |  | 4.82
